Among the data in ChEMBL document CHEMBL1139160 (Bioorg Med Chem Lett, 2007) are IC50 and inhibition in vivo values, retold here.

For test [1], the target named is Dipeptidyl peptidase 4 (Rattus norvegicus, UniProt P14740). Put plainly: Inhibition of DPP4 in rat plasma by fluorescence assay. It is filed as cell-free.
Test [2] concerns Rattus norvegicus. Put plainly: Inhibition of DPP4 in Wistar rat plasma at 10 umol/kg, po within 30 mins. The test is classed as functional. Conditions: 0.5 h. The gist of the method: (§1)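 Male/female not stated; Wistar rats given single oral dose of 10 µmol/kg in 0.5% hydroxypropylmethyl-cellulose. Jugular vein blood (0.1 mL) taken pre-dose and 0.5, 1, 2, 3, 5, 7, 9 h; plasma diluted 10-fold in PBS with 0.003% Brij-35, DPP-IV activity read by Gly-Pro-MCA fluorescence (ex 360/em 465 nm); % change of baseline, means ± SEM, n = 3.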

The subject of test [3] is Rattus norvegicus. Put plainly: Inhibition of DPP4 in Wistar rat plasma at 10 umol/kg, po after 9 hrs. It is filed as functional. Conditions: read-out: Inhibition. The gist of the method: as §1
The test system of test [4] is Rattus norvegicus. Nature of the test: Inhibition of DPP4 in Wistar rat plasma at 10 umol/kg, po. It is filed as functional. The gist of the method:
as §1

Sequence of Dipeptidyl peptidase 4 (P14740 whole entry): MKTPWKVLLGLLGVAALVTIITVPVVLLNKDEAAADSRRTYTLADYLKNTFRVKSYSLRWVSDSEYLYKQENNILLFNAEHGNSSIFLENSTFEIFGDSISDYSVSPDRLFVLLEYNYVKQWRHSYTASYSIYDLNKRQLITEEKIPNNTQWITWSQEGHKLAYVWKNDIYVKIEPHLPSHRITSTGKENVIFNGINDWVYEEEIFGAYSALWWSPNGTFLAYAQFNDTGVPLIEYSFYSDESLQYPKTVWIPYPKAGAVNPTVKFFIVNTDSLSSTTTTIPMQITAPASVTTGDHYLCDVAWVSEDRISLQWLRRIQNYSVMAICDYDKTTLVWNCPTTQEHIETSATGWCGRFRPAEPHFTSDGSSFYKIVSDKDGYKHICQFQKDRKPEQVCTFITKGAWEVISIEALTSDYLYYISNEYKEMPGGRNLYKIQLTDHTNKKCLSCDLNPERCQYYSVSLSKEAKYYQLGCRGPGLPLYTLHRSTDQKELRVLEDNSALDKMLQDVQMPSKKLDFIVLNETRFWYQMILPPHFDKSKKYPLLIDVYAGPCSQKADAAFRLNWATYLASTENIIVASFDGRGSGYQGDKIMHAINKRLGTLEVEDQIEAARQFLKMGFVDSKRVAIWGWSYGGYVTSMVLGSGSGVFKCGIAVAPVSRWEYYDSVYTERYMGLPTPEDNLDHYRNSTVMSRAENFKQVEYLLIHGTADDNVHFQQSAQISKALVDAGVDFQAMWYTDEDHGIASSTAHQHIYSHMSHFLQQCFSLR

In turn, `COc1ccc(N2CCN([C@@H]3CN[C@H](C(=O)N4CCSC4)C3)CC2)cc1` displayed an IC50 in test [1] of 16.9 nM. With `O=C([C@@H]1C[C@H](N2CCN(c3ccc(Cl)cc3)CC2)CN1)N1CCSC1`, the IC50 in test [1] came out at 10.3 nM. This IC50 is about 1.6-fold lower than that of the compound before. Regarding `N#Cc1ccc(N2CCN([C@@H]3CN[C@H](C(=O)N4CCSC4)C3)CC2)cc1C#N`, the values for the inhibition in vivo at 10 µmol/kg in test [2] and in test [3] were 95% and over 60%, respectively. As to `O=C([C@@H]1C[C@H](N2CCN(c3ccc(Br)cc3)CC2)CN1)N1CCSC1`, inhibition in test [1] was half-maximal at 9 nM (IC50). Compound `O=C([C@@H]1C[C@H](N2CCN(c3ccccc3)CC2)CN1)N1CCSC1` had an IC50 in test [1] of 17.6 nM. Take `O=C([C@@H]1C[C@H](N2CCN(c3ccc(C(F)(F)F)cc3)CC2)CN1)N1CCSC1`: in test [1], inhibition was half-maximal at 7.2 nM (IC50). For `N#Cc1ccc(N2CCN([C@@H]3CN[C@H](C(=O)N4CCSC4)C3)CC2)nc1`, the IC50 in test [1] is 1.9 nM.

The compound `N#Cc1ccc(N[C@@H]2CN[C@H](C(=O)N3CCSC3)C2)nc1` returned an inhibition in vivo at 10 µmol/kg in test [4] of 70%. Compound `O=C([C@@H]1C[C@H](N2CCCCC2)CN1)N1CCSC1` came in with an IC50 in test [1] of 74.4 nM. This lies in the double-digit nanomolar range.

`O=C([C@@H]1C[C@H](N2CCN(c3cccc(Cl)c3)CC2)CN1)N1CCSC1` displayed a half-maximal inhibitory concentration (IC50) in test [1] of 7.2 nM.

For the compound `N#Cc1ccc(N2CCN([C@@H]3CN[C@H](C(=O)N4CCSC4)C3)CC2)cc1`, half-maximal inhibition in test [1] (IC50) was put at 4.7 nM. Regarding `O=C([C@@H]1C[C@H](N2CCN(c3ccc(F)cc3)CC2)CN1)N1CCSC1`, in test [1], the IC50 stood at 17.5 nM. In test [1], `N#Cc1ccnc(N2CCN([C@@H]3CN[C@H](C(=O)N4CCSC4)C3)CC2)c1` yielded an IC50 of 1.4 nM. Regarding `O=C([C@@H]1C[C@H](N2CCN(c3ccc([N+](=O)[O-])cn3)CC2)CN1)N1CCSC1`, the inhibition in vivo at 10 µmol/kg in test [2] is 95%; in test [3], over 60%.

As a reminder, the IC50 is the concentration at which inhibition is half-maximal. A high value points to weaker potency in that assay.
